Experimental data reported in ChEMBL document CHEMBL4257503, “N-Acetyl-3-aminopyrazoles block the non-canonical NF-kB cascade by selectively inhibiting NIK” (Medchemcomm, 2018).
The source made the active and inactive calls. The calls are words filed in the database; no cut-off is given here.

Assays:
[1] = system: Mitogen-activated protein kinase kinase kinase 14 (Homo sapiens), Q99558 [S549D]; experiment: Inhibition of human NIK kinase domain S549D mutant
[2] = target: T1, Inhibitor of nuclear factor kappa-B kinase subunit alpha (Homo sapiens, UniProt O15111); experiment: Inhibition of recombinant full length human His-tagged IKKalpha expressed in baculovirus expression system using ERLLDDRHDSGLDSMKDEE peptide as substrate measured after 60 mins by ADP-Glo kinase assay
T1 sequence (O15111 whole entry): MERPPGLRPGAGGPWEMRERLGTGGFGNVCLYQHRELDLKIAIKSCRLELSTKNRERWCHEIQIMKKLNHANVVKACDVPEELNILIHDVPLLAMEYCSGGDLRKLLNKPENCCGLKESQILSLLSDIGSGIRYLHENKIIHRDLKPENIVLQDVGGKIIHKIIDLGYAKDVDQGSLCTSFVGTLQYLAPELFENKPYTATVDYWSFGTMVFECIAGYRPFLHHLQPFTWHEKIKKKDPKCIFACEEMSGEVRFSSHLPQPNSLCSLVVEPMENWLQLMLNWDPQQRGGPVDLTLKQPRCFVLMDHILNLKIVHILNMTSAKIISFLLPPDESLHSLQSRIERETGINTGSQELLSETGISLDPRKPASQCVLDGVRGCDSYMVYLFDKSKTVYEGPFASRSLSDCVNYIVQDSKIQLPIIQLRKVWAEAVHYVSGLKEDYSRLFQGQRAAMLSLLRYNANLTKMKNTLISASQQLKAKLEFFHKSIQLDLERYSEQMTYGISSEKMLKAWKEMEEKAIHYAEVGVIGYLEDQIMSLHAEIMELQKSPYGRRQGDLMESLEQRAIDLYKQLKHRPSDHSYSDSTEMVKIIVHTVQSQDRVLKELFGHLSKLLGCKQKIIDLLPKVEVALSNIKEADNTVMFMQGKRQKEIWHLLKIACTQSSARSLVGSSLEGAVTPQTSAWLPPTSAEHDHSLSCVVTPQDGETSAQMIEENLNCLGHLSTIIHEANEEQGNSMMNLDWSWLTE
How it was run: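 Recombinant human IKKα, peptide substrate 100 µM, enzyme 8 ng/µL, ATP 1 µM in Tris-HCl pH 7.5 buffer with MgCl2, MnCl2, DTT, Na3VO4, BSA; 25°C, 60 min; ADP-Glo luminescence. Ten concentrations 0.005–100 µM; IC50 by nonlinear regression; means ± SD of three independent experiments.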

[3] = target: Mitogen-activated protein kinase kinase kinase 8 (Homo sapiens, UniProt P41279); experiment: Inhibition of COT (unknown origin)
Sequence of Mitogen-activated protein kinase kinase kinase 8 (P41279 whole entry): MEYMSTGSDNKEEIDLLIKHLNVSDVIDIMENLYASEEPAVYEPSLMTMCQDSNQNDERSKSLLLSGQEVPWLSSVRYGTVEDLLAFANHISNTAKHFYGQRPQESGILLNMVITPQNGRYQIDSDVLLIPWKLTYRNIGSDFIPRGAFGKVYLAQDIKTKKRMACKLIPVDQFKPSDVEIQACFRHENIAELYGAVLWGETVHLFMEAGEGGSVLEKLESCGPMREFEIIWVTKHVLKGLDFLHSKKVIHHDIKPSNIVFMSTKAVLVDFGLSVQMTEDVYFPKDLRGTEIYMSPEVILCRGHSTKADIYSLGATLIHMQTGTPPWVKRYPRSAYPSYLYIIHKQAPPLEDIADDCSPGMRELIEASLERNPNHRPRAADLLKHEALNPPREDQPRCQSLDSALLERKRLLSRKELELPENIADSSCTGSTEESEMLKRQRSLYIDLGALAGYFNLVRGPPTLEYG

Sequence of Mitogen-activated protein kinase kinase kinase 14 (Homo sapiens), Q99558 [S549D] (Q99558 whole entry S549D, the tested form may be a part): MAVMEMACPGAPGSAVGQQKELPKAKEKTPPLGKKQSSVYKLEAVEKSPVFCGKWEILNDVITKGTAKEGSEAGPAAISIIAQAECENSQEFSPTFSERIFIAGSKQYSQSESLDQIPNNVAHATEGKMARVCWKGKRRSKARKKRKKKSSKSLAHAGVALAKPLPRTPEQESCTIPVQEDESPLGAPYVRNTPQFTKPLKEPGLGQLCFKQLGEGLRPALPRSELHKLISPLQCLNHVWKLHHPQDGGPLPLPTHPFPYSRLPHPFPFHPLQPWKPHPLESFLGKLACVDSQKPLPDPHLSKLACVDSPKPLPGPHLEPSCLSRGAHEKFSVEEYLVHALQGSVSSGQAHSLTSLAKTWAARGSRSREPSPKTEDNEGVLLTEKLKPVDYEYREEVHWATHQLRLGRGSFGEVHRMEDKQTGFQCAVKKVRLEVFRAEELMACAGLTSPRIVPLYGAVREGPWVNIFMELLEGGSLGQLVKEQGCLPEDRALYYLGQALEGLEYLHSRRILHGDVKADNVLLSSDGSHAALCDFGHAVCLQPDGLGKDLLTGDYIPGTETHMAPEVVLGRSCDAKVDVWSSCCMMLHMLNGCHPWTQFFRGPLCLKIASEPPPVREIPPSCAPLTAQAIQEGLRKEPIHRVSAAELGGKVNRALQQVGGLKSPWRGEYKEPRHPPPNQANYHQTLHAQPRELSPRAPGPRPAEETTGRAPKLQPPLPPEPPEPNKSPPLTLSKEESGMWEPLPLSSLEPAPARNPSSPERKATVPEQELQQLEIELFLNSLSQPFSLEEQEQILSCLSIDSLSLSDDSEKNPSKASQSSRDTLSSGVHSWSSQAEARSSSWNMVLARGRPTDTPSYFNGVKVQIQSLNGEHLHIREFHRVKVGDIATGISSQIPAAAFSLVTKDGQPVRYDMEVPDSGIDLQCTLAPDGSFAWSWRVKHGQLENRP

inhibition [1]: inactive
IC50 [2]: > 100 µM
IC50 [3]: > 100 µM
SMILES: CC(=O)n1nc(C)c(-c2ccc(Cl)c(Cl)c2)c1N
